Converted amounts (≈) assume the structure as drawn.
Columns and labels:
Streptococcus pyogenes [1] = assay: Minimum inhibitory concentration against Streptococcus pyogenes C 203 evaluated in vitro; type: functional
How it was run: (§1)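 Twofold broth microdilution in Difco Todd-Hewitt broth, final inoculum ~10⁴ cfu/mL, overnight at 37 °C. MIC (μg/mL) was read as the lowest concentration showing no visible growth.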

[2] = Association constant of compound was evaluated at pH 5; type: ADME
How it was run: (§2)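 UV difference spectroscopy: Ac₂-L-Lys-D-Ala-D-Ala was added to antibiotic at 30 μM (initial) in 10% MeOH/sodium phosphate buffer (pH 5 or pH 9). Double-beam spectrophotometer, 4-cm nonthermostated cells, 24 ± 2 °C. ΔA was monitored at 294 nm, and Ka was taken from the slope of a Scatchard plot.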

Streptococcus pyogenes [3] = assay: Minimum inhibitory concentration administered subcutaneously against Streptococcus pyogenes C203 in mouse; details: sc
[4] = test system: Staphylococcus epidermidis; assay: Minimum inhibitory concentration against Staphylococcus epidermis ATCC 12228 evaluated in vitro; type: functional
How it was run: (§3)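 Twofold broth microdilution in Oxoid Iso-Sensitest broth, final inoculum ~10⁴ cfu/mL, overnight at 37 °C. MIC (μg/mL) was read as the lowest concentration with no visible growth. Coagulase-negative staphylococci were identified by API STAPH per Kloos and Schleifer.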

Enterococcus faecalis = assay: Minimum inhibitory concentration against Streptococcus faecalis ATCC 7080 evaluated in vitro; type: functional; how it was run: as §3
[5] = Association constant of compound was evaluated at pH 9; type: ADME; how it was run: as §2
Staphylococcus aureus = assay: Minimum inhibitory concentration against Staphylococcus aureus Tour evaluated in vitro; type: functional; how it was run: as §3
Streptococcus pneumoniae = assay: Minimum inhibitory concentration against Streptococcus pneumoniae UC 41 evaluated in vitro; type: functional; how it was run: as §1
Staphylococcus hominis = assay: Minimum inhibitory concentration against Staphylococcus hominis L1070 evaluated in vitro; type: functional; how it was run: as §3
Staphylococcus simulans [6] = assay: Minimum inhibitory concentration against Staphylococcus simulans L1142 evaluated in vitro; type: functional; how it was run: as §3
[7] = test system: Staphylococcus epidermidis; assay: Minimum inhibitory concentration against Staphylococcus epidermis L1378 evaluated in vitro; type: functional; how it was run: as §3
Staphylococcus warneri = assay: Minimum inhibitory concentration against Staphylococcus warneri L1375 evaluated in vitro; type: functional; how it was run: as §3
Staphylococcus simulans [8] = assay: Minimum inhibitory concentration against Staphylococcus simulans L785 evaluated in vitro; type: functional; how it was run: as §3
[9] = test system: Staphylococcus haemolyticus; assay: Minimum inhibitory concentration against Staphylococcus haemolyticus L1520 evaluated in vitro; type: functional; how it was run: as §3
Streptococcus pyogenes [10] = assay: Minimum inhibitory concentration against Streptococcus pyogenes C203 evaluated in vivo(mouse); type: functional
How it was run: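 Mice in groups of five were infected intraperitoneally with S. pyogenes C 203, with inoculum set so untreated animals die of septicemia within 48 h. A single subcutaneous treatment was given immediately after infection. ED₅₀ was calculated from the percentage surviving at each dose on day 7.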

[11] = Streptococcus pyogenes, read-out: MIC
[12] = Staphylococcus epidermidis, ATCC 12228, read-out: MIC
[13] = Staphylococcus aureus, read-out: MIC
[14] = Streptococcus pneumoniae, read-out: MIC

Structure (SMILES)	MIC (Streptococcus pyogenes [1]; [11]) [mg/L]	Ka [2] [M⁻¹]	ED50 (Streptococcus pyogenes [3]) [mg/kg]	MIC [4, 12] [mg/L]	MIC (Enterococcus faecalis) [mg/L]	Ka [5] [M⁻¹]	MIC (Staphylococcus aureus; [13]) [mg/L]	MIC (Streptococcus pneumoniae; [14]) [mg/L]	MIC (Staphylococcus hominis) [mg/L]	MIC (Staphylococcus simulans [6]) [mg/L]	MIC [7] [mg/L]	MIC (Staphylococcus warneri) [mg/L]	MIC (Staphylococcus simulans [8]) [mg/L]	MIC [9] [mg/L]	MIC [4] [mg/L]	ED50 (Streptococcus pyogenes [10]) [mg/kg]	MIC (Streptococcus pyogenes [1]) [mg/L]	MIC (Staphylococcus aureus) [mg/L]	MIC (Streptococcus pneumoniae) [mg/L]
N[C@H]1C(=O)NC2Cc3ccc(c(Cl)c3)Oc3cc4cc(c3O)Oc3ccc(cc3Cl)C/C3=N\C(=O)C(NC(=O)C4NC(=O)C(NC2=O)c2cc(O)cc(c2)Oc2cc1ccc2O)c1ccc(O)c(c1)-c1c(O[C@H]2O[C@H](CO)[C@@H](O)[C@@H](O)[C@@H]2O)cc(O)cc1[C@@H](C(=O)O)NC3=O (some centres not stated)	2 (≈ 1.49 µM)	380000	5.8	0.5 (≈ 0.372 µM)	1 (≈ 0.745 µM)	61000	0.25 (≈ 0.186 µM)	2 (≈ 1.49 µM)	–	–	–	–	–	–	–	–	–	–	–
N[C@H]1C(=O)N[C@@H]2Cc3ccc(c(Cl)c3)Oc3cc4cc(c3O)Oc3ccc(cc3Cl)[C@@H](O)[C@@H]3NC(=O)[C@H](NC(=O)[C@@H]4NC(=O)[C@@H](NC2=O)c2cc(O)cc(c2)Oc2cc1ccc2O)c1ccc(O)c(c1)-c1c(O)cc(O)cc1[C@@H](C(=O)O)NC3=O [TEICOPLANIN AGLYCON]	0.125 (≈ 0.104 µM)	2.5e+06	0.95	0.016 (≈ 0.0133 µM)	0.125 (≈ 0.104 µM)	30000	0.063 (≈ 0.0525 µM)	0.125 (≈ 0.104 µM)	0.063 (≈ 0.0525 µM)	0.063 (≈ 0.0525 µM)	0.063 (≈ 0.0525 µM)	0.25 (≈ 0.209 µM)	0.063 (≈ 0.0525 µM)	0.125 (≈ 0.104 µM)	–	–	–	–	–
N[C@H]1C(=O)NC2Cc3ccc(c(Cl)c3)Oc3cc4cc(c3O)Oc3ccc(cc3Cl)/C=C3\NC(=O)C(NC(=O)C4NC(=O)C(NC2=O)c2cc(O)cc(c2)Oc2cc1ccc2O)c1ccc(O)c(c1)-c1c(O)cc(O)cc1[C@@H](C(=O)O)NC3=O (stereo in doubt; 5)	8 (≈ 6.77 µM)	–	–	–	16 (≈ 13.5 µM)	< 100	2 (≈ 1.69 µM)	8 (≈ 6.77 µM)	–	–	–	–	–	–	0.5 (≈ 0.423 µM)	–	–	–	–
CC(=O)N[C@@H]1[C@H](O[C@@H]2c3ccc(c(Cl)c3)Oc3cc4cc(c3O)Oc3ccc(cc3Cl)C[C@H]3NC(=O)[C@H](N)c5ccc(O)c(c5)Oc5cc(O)cc(c5)[C@H](NC3=O)C(=O)N[C@H]4C(=O)N[C@H]3C(=O)N[C@@H]2C(=O)N[C@H](C(=O)O)c2cc(O)cc(O)c2-c2cc3ccc2O)O[C@@H](CO)[C@@H](O)[C@@H]1O	0.5 (≈ 0.357 µM)	2.6e+06	–	0.125 (≈ 0.0892 µM)	1 (≈ 0.713 µM)	32000	0.5 (≈ 0.357 µM)	1 (≈ 0.713 µM)	–	–	–	–	–	–	–	–	–	–	–
N[C@H]1C(=O)NC2Cc3ccc(c(Cl)c3)Oc3cc4cc(c3O)Oc3ccc(cc3Cl)C/C3=N\C(=O)C(NC(=O)C4NC(=O)C(NC2=O)c2cc(O)cc(c2)Oc2cc1ccc2O)c1ccc(O)c(c1)-c1c(O)cc(O)cc1[C@@H](C(=O)O)NC3=O (some centres not stated)	1 (≈ 0.847 µM)	100000	–	0.125 (≈ 0.106 µM)	–	–	0.25 (≈ 0.212 µM)	1 (≈ 0.847 µM)	0.125 (≈ 0.106 µM)	0.125 (≈ 0.106 µM)	0.125 (≈ 0.106 µM)	1 (≈ 0.847 µM)	0.125 (≈ 0.106 µM)	0.5 (≈ 0.423 µM)	–	5	–	–	–
N[C@H]1C(=O)NC2Cc3ccc(c(Cl)c3)Oc3cc4cc(c3O)Oc3ccc(cc3Cl)/C=C3\NC(=O)C(NC(=O)C4NC(=O)C(NC2=O)c2cc(O)cc(c2)Oc2cc1ccc2O)c1ccc(O)c(c1)-c1c(O)cc(O)cc1[C@@H](C(=O)O)NC3=O (stereo in doubt; 4)	–	< 100	–	–	–	< 100	–	–	–	–	–	–	–	–	0.125 (≈ 0.106 µM)	–	4 (≈ 3.39 µM)	1 (≈ 0.847 µM)	4 (≈ 3.39 µM)
CCCCC/C=C/CCC(=O)N[C@@H]1[C@H](Oc2c3cc4cc2Oc2ccc(cc2Cl)[C@@H](O[C@@H]2O[C@@H](CO)[C@@H](O)[C@H](O)[C@@H]2NC(C)=O)[C@@H]2NC(=O)[C@H](NC(=O)[C@@H]4NC(=O)[C@H]4NC(=O)[C@@H](Cc5ccc(c(Cl)c5)O3)NC(=O)[C@H](N)c3ccc(O)c(c3)Oc3cc(O)cc4c3)c3ccc(O)c(c3)-c3c(O[C@H]4O[C@H](CO)[C@@H](O)[C@@H](O)[C@@H]4O)cc(O)cc3[C@@H](C(=O)O)NC2=O)O[C@@H](CO)[C@@H](O)[C@@H]1O	0.063 (≈ 0.0336 µM)	1600000	0.18	0.25 (≈ 0.133 µM)	0.125 (≈ 0.0666 µM)	2.1e+06	0.125 (≈ 0.0666 µM)	0.063 (≈ 0.0336 µM)	0.25 (≈ 0.133 µM)	0.125 (≈ 0.0666 µM)	0.5 (≈ 0.266 µM)	2 (≈ 1.07 µM)	0.25 (≈ 0.133 µM)	4 (≈ 2.13 µM)	–	–	–	–	–
CC(=O)N[C@@H]1[C@H](O[C@@H]2c3ccc(c(Cl)c3)Oc3cc4cc(c3O)Oc3ccc(cc3Cl)C[C@H]3NC(=O)[C@H](N)c5ccc(O)c(c5)Oc5cc(O)cc(c5)[C@H](NC3=O)C(=O)N[C@H]4C(=O)N[C@H]3C(=O)N[C@@H]2C(=O)N[C@H](C(=O)O)c2cc(O)cc(O[C@H]4O[C@H](CO)[C@@H](O)[C@@H](O)[C@@H]4O)c2-c2cc3ccc2O)O[C@@H](CO)[C@@H](O)[C@@H]1O	0.5 (≈ 0.32 µM)	1200000	–	0.25 (≈ 0.16 µM)	2 (≈ 1.28 µM)	90000	0.25 (≈ 0.16 µM)	0.5 (≈ 0.32 µM)	–	–	–	–	–	–	–	–	–	–	–
CCCCC/C=C/CCC(=O)N[C@@H]1[C@H](Oc2c3cc4cc2Oc2ccc(cc2Cl)CC2NC(=O)[C@H](N)c5ccc(O)c(c5)Oc5cc(O)cc(c5)C(NC2=O)C(=O)NC4C(=O)NC2C(=O)/N=C(\Cc4ccc(c(Cl)c4)O3)C(=O)N[C@H](C(=O)O)c3cc(O)cc(O[C@H]4O[C@H](CO)[C@@H](O)[C@@H](O)[C@@H]4O)c3-c3cc2ccc3O)O[C@@H](CO)[C@@H](O)[C@@H]1O (some centres not stated)	0.063 (≈ 0.038 µM)	390000	0.35	0.25 (≈ 0.151 µM)	1 (≈ 0.604 µM)	60000	0.5 (≈ 0.302 µM)	0.063 (≈ 0.038 µM)	–	–	–	–	–	–	–	–	–	–	–

— ChEMBL document CHEMBL1124656, “Synthesis and biological evaluation of de(acetylglucosaminyl)didehydrodeoxy derivatives of teicoplanin antibodies” (J Med Chem, 1989)
